According to ChEMBL document CHEMBL1811853, “Design and evaluation of 3-aminopyrazolopyridinone kinase inhibitors inspired by the natural product indirubin” (Bioorg Med Chem, 2011):

How the values were obtained:
[1] = target: T1, Aurora kinase A (Homo sapiens) (UniProt O14965); assay: Inhibition of AurA at 30 uM by microfluidic mobility shift assay
T1 sequence (whole entry): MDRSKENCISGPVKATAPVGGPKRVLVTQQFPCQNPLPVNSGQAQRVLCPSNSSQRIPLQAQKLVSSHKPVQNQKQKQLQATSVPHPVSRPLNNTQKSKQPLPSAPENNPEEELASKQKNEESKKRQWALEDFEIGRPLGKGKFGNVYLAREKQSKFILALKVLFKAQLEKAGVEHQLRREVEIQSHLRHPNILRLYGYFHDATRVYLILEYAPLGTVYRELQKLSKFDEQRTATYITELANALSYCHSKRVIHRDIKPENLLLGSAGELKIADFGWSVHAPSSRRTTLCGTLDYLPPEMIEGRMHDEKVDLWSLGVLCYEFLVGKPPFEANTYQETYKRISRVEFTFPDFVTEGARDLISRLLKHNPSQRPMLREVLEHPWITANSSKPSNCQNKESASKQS
How it was run: (§1)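 Single-concentration screen, singlicate, 30 uM final (diluted from 1 mM DMSO solutions), fluorescently tagged peptide substrate appropriate to each kinase, ATP at apparent Km for each protein. Phosphorylated and unphosphorylated peptides separated electrophoretically; conversion is the phosphorylated peak area over the sum of both peaks. No-inhibitor and no-ATP controls; H89 reference on each plate.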

[2] = target: T2, Protein kinase C zeta type (Homo sapiens) (UniProt Q05513); assay: Inhibition of PKCz at 30 uM by microfluidic mobility shift assay; how it was run: as §1
T2 sequence (whole entry): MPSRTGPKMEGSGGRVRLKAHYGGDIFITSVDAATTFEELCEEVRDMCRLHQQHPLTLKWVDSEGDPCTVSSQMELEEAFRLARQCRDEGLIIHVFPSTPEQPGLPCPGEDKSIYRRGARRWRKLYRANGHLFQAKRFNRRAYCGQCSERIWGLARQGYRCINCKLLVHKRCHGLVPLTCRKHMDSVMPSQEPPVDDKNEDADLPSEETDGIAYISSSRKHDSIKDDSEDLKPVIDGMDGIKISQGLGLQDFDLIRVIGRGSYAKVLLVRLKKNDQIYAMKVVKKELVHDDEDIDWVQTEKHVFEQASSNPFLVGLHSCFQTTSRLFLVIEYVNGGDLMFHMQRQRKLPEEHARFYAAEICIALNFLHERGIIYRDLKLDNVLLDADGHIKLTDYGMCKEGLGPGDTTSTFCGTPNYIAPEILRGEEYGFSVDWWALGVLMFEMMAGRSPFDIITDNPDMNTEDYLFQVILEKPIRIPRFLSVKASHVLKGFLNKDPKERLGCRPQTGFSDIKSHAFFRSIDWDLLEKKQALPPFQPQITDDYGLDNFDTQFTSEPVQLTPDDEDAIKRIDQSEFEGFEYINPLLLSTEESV

[3] = target: Serine/threonine-protein kinase Chk2 (Homo sapiens, UniProt O96017); assay: Inhibition of CHK2 at 30 uM by microfluidic mobility shift assay; how it was run: as §1
[4] = target: Glycogen synthase kinase-3 beta (Homo sapiens) (UniProt P49841); assay: Inhibition of GSK3B at 30 uM by microfluidic mobility shift assay; how it was run: as §1
[5] = target: Insulin receptor (Homo sapiens) (UniProt P06213); assay: Inhibition of INSR at 30 uM by microfluidic mobility shift assay; how it was run: as §1
MCF7 = assay: Growth inhibition of human MCF7 cells; format: functional

Chain of Insulin receptor (Homo sapiens) (P06213 28-758 limits assumed): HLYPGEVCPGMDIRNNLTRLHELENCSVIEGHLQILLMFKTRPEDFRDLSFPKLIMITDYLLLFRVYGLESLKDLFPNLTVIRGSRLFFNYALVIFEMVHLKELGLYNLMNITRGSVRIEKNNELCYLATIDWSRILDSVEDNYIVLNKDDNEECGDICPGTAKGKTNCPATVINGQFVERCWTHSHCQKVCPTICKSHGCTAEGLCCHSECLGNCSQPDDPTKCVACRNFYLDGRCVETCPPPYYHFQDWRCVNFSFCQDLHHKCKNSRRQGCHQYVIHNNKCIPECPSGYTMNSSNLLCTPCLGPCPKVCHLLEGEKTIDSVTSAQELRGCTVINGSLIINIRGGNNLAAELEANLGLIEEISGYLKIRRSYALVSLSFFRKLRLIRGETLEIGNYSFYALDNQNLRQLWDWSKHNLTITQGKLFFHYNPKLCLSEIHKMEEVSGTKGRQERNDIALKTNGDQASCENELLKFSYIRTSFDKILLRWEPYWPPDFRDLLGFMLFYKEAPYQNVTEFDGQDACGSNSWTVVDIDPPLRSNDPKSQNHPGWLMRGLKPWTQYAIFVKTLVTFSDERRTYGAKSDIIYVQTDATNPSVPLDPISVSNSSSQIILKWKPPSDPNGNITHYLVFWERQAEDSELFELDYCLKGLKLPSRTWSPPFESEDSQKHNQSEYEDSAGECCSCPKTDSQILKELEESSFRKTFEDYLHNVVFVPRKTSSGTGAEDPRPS
Chain of Insulin receptor (Homo sapiens) (P06213 763-1382 limits assumed): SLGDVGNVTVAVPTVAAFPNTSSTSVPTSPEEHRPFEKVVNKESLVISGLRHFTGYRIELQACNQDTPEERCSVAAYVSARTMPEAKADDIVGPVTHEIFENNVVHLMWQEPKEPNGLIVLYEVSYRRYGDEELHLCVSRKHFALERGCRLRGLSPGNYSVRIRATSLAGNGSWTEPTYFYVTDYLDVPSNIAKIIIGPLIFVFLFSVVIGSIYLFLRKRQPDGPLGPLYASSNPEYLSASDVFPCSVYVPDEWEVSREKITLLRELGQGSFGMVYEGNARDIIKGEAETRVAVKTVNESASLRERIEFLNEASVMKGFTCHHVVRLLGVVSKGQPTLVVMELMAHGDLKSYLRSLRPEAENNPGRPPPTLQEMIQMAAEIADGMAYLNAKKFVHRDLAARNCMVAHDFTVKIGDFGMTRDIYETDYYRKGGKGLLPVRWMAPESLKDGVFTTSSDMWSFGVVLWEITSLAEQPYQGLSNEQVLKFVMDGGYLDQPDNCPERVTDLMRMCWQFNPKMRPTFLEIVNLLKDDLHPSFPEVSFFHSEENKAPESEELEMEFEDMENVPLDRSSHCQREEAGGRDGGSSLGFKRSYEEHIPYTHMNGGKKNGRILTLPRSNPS
Chain of Serine/threonine-protein kinase Chk2 (O96017 whole entry): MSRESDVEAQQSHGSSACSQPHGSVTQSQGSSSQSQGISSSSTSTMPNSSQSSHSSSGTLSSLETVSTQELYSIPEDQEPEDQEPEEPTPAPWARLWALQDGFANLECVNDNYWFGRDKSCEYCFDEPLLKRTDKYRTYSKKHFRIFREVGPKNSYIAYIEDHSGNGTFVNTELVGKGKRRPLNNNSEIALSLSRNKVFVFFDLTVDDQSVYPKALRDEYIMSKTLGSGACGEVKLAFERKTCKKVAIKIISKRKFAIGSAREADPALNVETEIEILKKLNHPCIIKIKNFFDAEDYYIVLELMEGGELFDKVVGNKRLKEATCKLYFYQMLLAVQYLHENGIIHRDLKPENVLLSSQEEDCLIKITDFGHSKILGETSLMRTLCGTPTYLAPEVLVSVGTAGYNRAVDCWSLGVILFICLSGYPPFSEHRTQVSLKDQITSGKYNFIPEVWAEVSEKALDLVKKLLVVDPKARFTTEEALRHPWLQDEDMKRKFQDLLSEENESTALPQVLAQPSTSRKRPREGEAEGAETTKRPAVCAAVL
Chain of Glycogen synthase kinase-3 beta (Homo sapiens) (P49841 whole entry, looked up): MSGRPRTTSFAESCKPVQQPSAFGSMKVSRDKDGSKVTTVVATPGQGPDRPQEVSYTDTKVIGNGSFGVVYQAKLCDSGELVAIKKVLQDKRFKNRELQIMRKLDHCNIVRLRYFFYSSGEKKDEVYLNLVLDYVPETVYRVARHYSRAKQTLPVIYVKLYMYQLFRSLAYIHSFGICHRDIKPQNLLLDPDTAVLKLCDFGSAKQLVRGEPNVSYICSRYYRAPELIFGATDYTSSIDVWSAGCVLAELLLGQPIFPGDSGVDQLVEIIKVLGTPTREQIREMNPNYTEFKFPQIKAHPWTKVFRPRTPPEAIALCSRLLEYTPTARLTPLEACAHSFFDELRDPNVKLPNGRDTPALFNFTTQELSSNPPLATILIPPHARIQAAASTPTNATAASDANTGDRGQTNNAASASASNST

inhibition [1]: 30%
inhibition [2]: 3%
inhibition [3]: 3%
inhibition [4]: 11%
inhibition [5]: 4%
GI50 (MCF7): 210 nM
Compound: Nc1c2c(=O)[nH]c(-c3ccccn3)cc2nn1-c1ccccc1
